LAP4 TOR yeast: alters LAP4-GFP fluorescence in TOR pathway yeast screen; S. cerevisiae LAP4-GFP multiplex, flow cytometry GFP, 3 h; median GFP as percent of DMSO wells; GFP response vs DMSO, % at 10 µM; 320,000 compounds, 0.34% hits;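 active means GFP response vs DMSO above a set limit, about the screen mean plus 3 SD, cut at about 150% in these data; inconclusive means under 70 cell events counted for the yeast strain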
AGP1-GFP MLPCN: modulators of TOR pathway AGP1-GFP in S. cerevisiae | S. cerevisiae AGP1-GFP multiplex flow cytometry, 3 h; GFP as percent of DMSO wells | GFP response vs DMSO, % at 10 µM | 320,000 compounds, 0.02% hits;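 active means GFP response relative to DMSO above a set limit, near screen average plus 3 SD, cut at about 150% in these data; inconclusive means fewer than 70 cells counted for the yeast strain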;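 further: median GFP channel fluorescence of the gated AGP1 strain per well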
CIT2-GFP yeast: modulators of TOR pathway CIT2-GFP in S. cerevisiae | GFP response vs DMSO, % at 10 µM | 320,000 compounds, 0.065% hits | S. cerevisiae CIT2-GFP strain, flow cytometry, 3 h; 100 means same as DMSO wells;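 active means GFP response relative to DMSO above a set limit, near the screen mean plus 3 SD, cut at about 150% in these data; inconclusive means Fewer than 70 cells measured for a yeast strain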;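 further: ratio of well median GFP fluorescence to mean of DMSO wells on the plate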
T cell modulator: T cell immune modulators affecting CD8 T cell-vesicle binding. 2C CD8+ T cell-vesicle binding, flow cytometry; stronger effect = lower value. response (vesicle binding), % at 7 µM. 330,000 compounds, 0.068% hits;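 active means response, share of CD8 T cells binding vesicles, and their 90th percentile fluorescence all below set limits, cut at about 80% in these data, passing the limit was not always enough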;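 further: values below 100% mean blocked vesicle binding to the CD8+ T cells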
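Incubation: binding step 1.5 h, 37 °C, antibody labelling 20 min, ice; system: murine 2C transgenic CD8+ T lymphocytes; technique: cytometric PE anti-B7-1 and Alexa647 anti-CD8 signals after 1% paraformaldehyde fixation; also added: QL9-charged Drosophila Ld/ICAM-1/B7-1 vesicles; control set: naked versus QL9-loaded vesicles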
RPL19A-GFP yeast: modulators of TOR pathway RPL19A-GFP in S. cerevisiae | S. cerevisiae RPL19A-GFP strain, flow cytometry, 3 h; stronger effect = lower value | percent response vs DMSO, % at 10 µM | 330,000 compounds, 0.3% hits | AID 2025;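 active means percent response vs DMSO below 50%; inconclusive means fewer than 70 events counted for the yeast strain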;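 further: median channel GFP fluorescence of the barcoded RPL19A-GFP strain; ratio of sample median GFP to plate DMSO average so 100% = DMSO; lower means less RPL19A-GFP as with rapamycin TOR inhibition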
MEP2 TOR yeast: modulators of TOR pathway MEP2-GFP in S. cerevisiae. S. cerevisiae MEP2-GFP strain, flow cytometry GFP, 3 h; 100% = DMSO control level. GFP response vs DMSO, % at 10 µM. 330,000 compounds, 0.51% hits. AID 2016;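 active means GFP response versus DMSO above a set limit, roughly screen mean plus 3 SD, cut at about 180% in these data; inconclusive means fewer than 70 cells counted for a yeast strain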;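 further: median GFP fluorescence of the barcode-gated MEP2-GFP cells per well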
The depositor's hits bear a star; i = inactive; u = inconclusive; x = not tested or not shown; + = active, no number; [ ] = another dose, or the depositor's remark. Only some compounds are listed: those with a hit (about 0.96% of all), similar ones and a draw of the others.

SMILES	LAP4 TOR yeast	AGP1-GFP MLPCN	CIT2-GFP yeast	T cell modulator	RPL19A-GFP yeast	MEP2 TOR yeast
COc1ccc(-c2cc(C(F)(F)F)nc(N3CCOCC3)n2)cc1OC	186*	99	99	268	81	213*
O=C(C1=C(O)C(=O)N(CC2CCCO2)C1c1ccc(Cl)cc1)c1ccco1 (configuration not stated)	94	28	u	242	58	276*[may fluoresce violet]
Cc1ccc(CC(=O)NCC(O)c2ccccc2)cc1 (configuration not stated)	85	u	u	199	46*[may fluoresce violet]	284*[may fluoresce violet]
C=CC[C@H](CC(=O)OC(C)(C)C)C(=O)OC[C@@H]1CCCN1C(=O)[C@@H](CC=C)CC(=O)N[C@H](CO)Cc1ccccc1	116	113	108	729	108	110
C/C(CC(=O)Nc1cc(C)ccn1)=N\NC(=O)c1cccc(F)c1	93	14	91	327	70	183*
Cc1cc(C)c2c(N=NN3CCCCC3)[nH]nc2n1	110	117	169*	223	98	109
CCN(CC)c1ccc2cc(C(C)=O)c(=O)oc2c1	106	x	u	445	19*[may fluoresce violet]	311*[may fluoresce violet]
c1ccc(CCNc2cnccn2)cc1	70	u	u	233	65	190*[may fluoresce violet]
COc1ccc(NS(=O)(=O)c2cc(OC)ccc2OC)cc1	97	u	u	295	45*[may fluoresce violet]	267*[may fluoresce violet]
COc1ccc(NC(=O)C(CC(=O)O)Cc2ccc(Cl)cc2)cc1 (configuration not stated)	96	96	100	186	110	113
CCCN1CCN(C(=O)Cn2ncc3c([nH]c4ccc(C)cc43)c2=O)CC1	99	19	u	340	65	186*[may fluoresce violet]
CCC1C(=O)Nc2ccccc2N1C(=O)COc1ccccc1 (configuration not stated)	104	116	156*[may fluoresce green]	241	94	106
Cc1ccc(S(=O)(=O)Nc2ccccc2C=Nc2cccc(C)c2C)cc1	89	95	108	0.0*	101	96
CCCCOC(=O)c1ccc(NC(=S)NC(=O)c2c(Cl)cnn2CC)cc1	83	x	u	288	39*[may fluoresce violet]	406*[may fluoresce violet]
COC(=O)c1ccc(CSc2nc3ccc(Cl)cc3[nH]2)o1	100	97	95	452	x	104
Cc1cc2c(cc1S(=O)(=O)NCCc1ccc(Cl)cc1)OCC(=O)N2	103	100	96	208	99	95
CCN(C(=O)CSc1nnc(C)n1Cc1ccccc1)C1CCS(=O)(=O)C1 (configuration not stated)	89	93	x	398	94	98
Cn1c(=O)c2[nH]c(-c3ccccc3O)nc2n(C)c1=O	105	104	105	388	88	113
COCCCn1c(=N)c(C(=O)NC2CCCCC2)cc2c(=O)n3ccccc3nc21	u	u	u	179	54	232*[may fluoresce violet]
O=C1Nc2ccccc2C1(O)c1ccccc1O (configuration not stated)	u	u	u	286	31*[may fluoresce violet]	u
O=C(/C=C/c1cccs1)NNC(=O)c1ccccc1	109	107	110	31*	108	109
NC(=O)c1cccc(-c2noc(-c3ccccc3F)n2)c1	69	17	u	306	88	203*[may fluoresce violet]
COc1ccc(C(=O)c2nccc3ccccc23)cc1	105	77	105	246	99	185*
CC(C)(C)OC(=O)n1cc(/C=N/NC(=O)c2ccco2)c2ccccc21	118	119	154*[may fluoresce green]	262	98	117
O=[N+]([O-])c1ccccc1-c1ccc(/C=N/n2cnnc2)o1	111	116	100	x	110	112
SMILES	LAP4 TOR yeast	AGP1-GFP MLPCN	CIT2-GFP yeast	T cell modulator	RPL19A-GFP yeast	MEP2 TOR yeast
Fc1ccc(CSc2nnc(-c3ccncc3)o2)cc1	97	96	89	166	96	102
CSC1=NC(=O)/C(=C/c2ccc(SC)cc2)S1	176*	84	51	0	78	98
O=C(COc1ccc(Cl)cc1Br)Nc1nnc(C2CC2)s1	94	85	85	237	90	84
COCC1CCN(C(=O)c2cc(COc3cc(C)c(Cl)c(C)c3)on2)C1 (configuration not stated)	86	87	89	286	86	85
CSc1nc(C)c(CCOCc2ccccc2)c(=O)[nH]1	69	u	u	333	64	233*[may fluoresce violet]
COCCCOc1ccnc(CS(=O)c2nc3ccccc3[nH]2)c1C (configuration not stated)	117	78	73	501	101	95
CCC(CC)NC(=O)Cc1ccc(F)cc1	921*[may fluoresce green]	251*[may fluoresce green]	+[may fluoresce green]	233	267	+[may fluoresce green]
CCc1ccc2nc3nc(C)cc(C)c3c(N)c2c1	80	u	u	181	32*[may fluoresce violet]	384*[may fluoresce violet]
Cc1cc(C)c2c(N)c3ccccc3nc2n1	99	22	u	366	15*[may fluoresce violet]	134
Cc1cccn2c(=O)c3cc(C(=O)NC(C)c4ccccc4)c(=N)n(CCCn4ccnc4)c3nc12 (configuration not stated)	97	18	u	243	65	270*[may fluoresce violet]
CCc1c(C)nc(N)c(C#N)c1-c1ccccc1	101	98	100	253	93	98
Cc1ccc(C(=O)N2c3ccccc3NC(=O)C2C)cc1 (configuration not stated)	212*	102	x	256	103	247*
C=CCOc1ccc(/C(O)=C2/C(=O)C(=O)N(CCCN3CCOCC3)C2c2ccccc2)cc1 (configuration not stated)	89	u	u	465	29*[may fluoresce violet]	316*[may fluoresce violet]
CCN(CC(=O)N1CCOCC1)S(=O)(=O)c1ccccc1	103	84	114	315	96	109
O=C1OCCN1C(=O)[C@H]1[C@H](c2ccc(F)cc2)C(c2ccc(F)cc2)=NN1c1ccc(Br)cc1	130	16	u	568	92	383*[may fluoresce violet]
Clc1ccc(CSc2nnc(-c3ccncc3)o2)cc1	108	17	u	496	67	179*[may fluoresce violet]
COc1cccc(N=Nc2ccc3cccnc3c2O)c1	166*	105	146	347	99	112
O=[N+]([O-])c1ccc(O)c2cccnc12	100	105	111	190	99	99
Cc1cnc(C(=O)OC(C)C(=O)c2c(C)[nH]c3ccccc23)cn1 (configuration not stated)	125	92	71	588	88	87
